Converted amounts (≈) assume the structure as drawn.
Key:
Acinetobacter baumannii [1] = assay: Synergistic antibacterial activity against Acinetobacter baumannii ATCC 17978 assessed as rifampicin MIC at <=0.25 times MIC incubated for overnight by microbroth dilution checkerboard assay; assay type: functional
In short: (§1)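 Checkerboard microdilution under MIC conditions (TSB, overnight, 37 °C). Two-fold series of each agent were combined on one plate before bacteria were added, and single-agent MICs were measured on the same plate. FIC = sum of combination MIC/alone MIC for each agent, taken from the most synergistic well. Three independent repeats, mean ± SD. ≤0.5 was taken as strong synergy and 0.5–<1 as weak.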

Staphylococcus aureus [2] = assay: Antibacterial activity against methicillin sensitive Staphylococcus aureus ATCC 9144 assessed as bacterial growth inhibition incubated for overnight by microbroth dilution method; assay type: functional
In short: (§2)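 Microbroth dilution in Tryptic Soy Broth. DMSO stocks were diluted in TSB as 2-fold series. Overnight TSB cultures were back-diluted to OD 0.01 and mixed 1:1 with compound. Incubation was overnight at 37 °C. MIC is the lowest concentration with no visible growth (<0.1 OD600). DMSO at equivalent concentrations was checked.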

Pseudomonas aeruginosa [3] = assay: Synergistic antibacterial activity against Pseudomonas aeruginosa NCTC 13437 assessed as fold change in rifampicin MIC at <=0.25 times MIC incubated for overnight by microbroth dilution checkerboard assay relative to rifampicin alone; assay type: functional
In short: (§3)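 Checkerboard microdilution in Tryptic Soy Broth, run like the MIC assay. Overnight TSB cultures were back-diluted to OD 0.01 and added 1:1 to the combined two-fold series of both agents, then incubated overnight at 37 °C. Growth/no-growth was called at <0.1 OD600. MICs alone were read on the same plates. FIC index came from the most synergistic well; three independent repeats, mean ± SD.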

Staphylococcus aureus [4] = assay: Antibacterial activity against methicillin sensitive Staphylococcus aureus 1199B assessed as bacterial growth inhibition incubated for overnight by microbroth dilution method; assay type: functional; in short: as §2
Enterococcus faecalis [5] = assay: Antibacterial activity against vancomycin resistant Enterococcus faecalis NCTC 12201 assessed as bacterial growth inhibition incubated for overnight by microbroth dilution method; assay type: functional; in short: as §2
Acinetobacter baumannii [6] = assay: Synergistic antibacterial activity against Acinetobacter baumannii ATCC 17978 assessed as fold change in rifampicin MIC at <=0.25 times MIC incubated for overnight by microbroth dilution checkerboard assay relative to rifampicin alone; assay type: functional; in short: as §1
Staphylococcus aureus [7] = assay: Antibacterial activity against methicillin resistant Staphylococcus aureus USA 300 assessed as bacterial growth inhibition incubated for overnight by microbroth dilution method; assay type: functional; in short: as §2
Klebsiella pneumoniae [8] = assay: Synergistic antibacterial activity against Klebsiella pneumoniae NCTC 13368 assessed as fold change in rifampicin MIC at <=0.25 times MIC incubated for overnight by microbroth dilution checkerboard assay relative to rifampicin alone; assay type: functional
In short: (§4)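 Checkerboard run under the MIC conditions (TSB, overnight, 37 °C). Antibiotic and lipoguanidine 2-fold series were combined on one plate before bacteria were added. Growth/no-growth was scored as for the MIC (<0.1 OD600). Single-agent MICs were measured on the same plates. Three independent repeats were done.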

Enterococcus faecium = assay: Antibacterial activity against vancomycin resistant Enterococcus faecium NCTC 12204 assessed as bacterial growth inhibition incubated for overnight by microbroth dilution method; assay type: functional; in short: as §2
Pseudomonas aeruginosa [9] = assay: Synergistic antibacterial activity against Pseudomonas aeruginosa PAO1 assessed as fold change in rifampicin MIC at <=0.25 times MIC incubated for overnight by microbroth dilution checkerboard assay relative to rifampicin alone; assay type: functional; in short: as §3
Klebsiella pneumoniae [10] = assay: Antibacterial activity against ESBL Klebsiella pneumoniae NCTC 13368 assessed as bacterial growth inhibition incubated for overnight by microbroth dilution method
Escherichia coli [11] = assay: Synergistic antibacterial activity against Escherichia coli NCTC 12923 assessed as fold change in rifampicin MIC at <=0.25 times MIC incubated for overnight by microbroth dilution checkerboard assay relative to rifampicin alone; assay type: functional; in short: as §1
Acinetobacter baumannii [12] = assay: Antibacterial activity against Acinetobacter baumannii AYE assessed as bacterial growth inhibition incubated for overnight by microbroth dilution method; assay type: functional
In short: (§5)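 Broth microdilution in Tryptic Soy Broth. DMSO stocks were diluted in TSB as 2-fold series. Overnight TSB cultures were back-diluted to OD 0.01 and mixed 1:1 with compound. Incubation was overnight at 37 °C. MIC was the lowest concentration without visible growth (<0.1 OD600). DMSO vehicle was checked at equivalent concentrations.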

Pseudomonas aeruginosa [13] = assay: Synergistic antibacterial activity against Pseudomonas aeruginosa PAO1 assessed as novobiocin MIC at <=0.25 times MIC incubated for overnight by microbroth dilution checkerboard assay; assay type: functional; in short: as §3
Acinetobacter baumannii [14] = assay: Antibacterial activity against Acinetobacter baumannii ATCC 17978 assessed as bacterial growth inhibition incubated for overnight by microbroth dilution method; assay type: functional; in short: as §5
Enterococcus faecalis [15] = assay: Antibacterial activity against vancomycin sensitive Enterococcus faecalis NCTC 775 assessed as bacterial growth inhibition incubated for overnight by microbroth dilution method
Klebsiella pneumoniae [16] = assay: Synergistic antibacterial activity against […] Klebsiella pneumoniae M6 assessed as rifampicin MIC at <=0.25 times MIC incubated for overnight by microbroth dilution checkerboard assay; assay type: functional; in short: as §4
Acinetobacter baumannii [17] = assay: Synergistic antibacterial activity against Acinetobacter baumannii AYE assessed as rifampicin MIC at <=0.25 times MIC incubated for overnight by microbroth dilution checkerboard assay; assay type: functional; in short: as §1
Escherichia coli [18] = assay: Antibacterial activity against Escherichia coli NCTC 12923 assessed as bacterial growth inhibition incubated for overnight by microbroth dilution method; assay type: functional; in short: as §5
Staphylococcus aureus [19] = assay: Antibacterial activity against methicillin resistant Staphylococcus aureus NCTC 13616 assessed as bacterial growth inhibition incubated for overnight by microbroth dilution method; assay type: functional; in short: as §2
Pseudomonas aeruginosa [20] = assay: Synergistic antibacterial activity against Pseudomonas aeruginosa PAO1 assessed as rifampicin MIC at <=0.25 times MIC incubated for overnight by microbroth dilution checkerboard assay; assay type: functional; in short: as §3
Acinetobacter baumannii [21] = assay: Synergistic antibacterial activity against Acinetobacter baumannii AYE assessed as fold change in rifampicin MIC at <=0.25 times MIC incubated for overnight by microbroth dilution checkerboard assay relative to rifampicin alone; assay type: functional; in short: as §1
Acinetobacter baumannii [22] = assay: Synergistic antibacterial activity against Acinetobacter baumannii ATCC 17978 assessed as novobiocin MIC at <=0.25 times MIC incubated for overnight by microbroth dilution checkerboard assay; assay type: functional; in short: as §1
Klebsiella pneumoniae [23] = assay: Antibacterial activity against Klebsiella pneumoniae M6 assessed as bacterial growth inhibition incubated for overnight by microbroth dilution method
Pseudomonas aeruginosa [24] = assay: Antibacterial activity against Pseudomonas aeruginosa NCTC 13437 assessed as bacterial growth inhibition incubated for overnight by microbroth dilution method; assay type: functional; in short: as §5
Klebsiella pneumoniae [25] = assay: Synergistic antibacterial activity against Klebsiella pneumoniae NCTC 13368 assessed as rifampicin MIC at <=0.25 times MIC incubated for overnight by microbroth dilution checkerboard assay; assay type: functional; in short: as §1
Escherichia coli [26] = assay: Synergistic antibacterial activity against Escherichia coli NCTC 12923 assessed as rifampicin MIC at <=0.25 times MIC incubated for overnight by microbroth dilution checkerboard assay; assay type: functional; in short: as §1
Pseudomonas aeruginosa [27] = assay: Synergistic antibacterial activity against Pseudomonas aeruginosa NCTC 13437 assessed as rifampicin MIC at <=0.25 times MIC incubated for overnight by microbroth dilution checkerboard assay; assay type: functional; in short: as §3
Pseudomonas aeruginosa [28] = assay: Antibacterial activity against Pseudomonas aeruginosa PAO1 assessed as bacterial growth inhibition incubated for overnight by microbroth dilution method; assay type: functional; in short: as §5

| SMILES | MIC (Acinetobacter baumannii [1]) | MIC (Staphylococcus aureus [2]) | fold change (FC) (Pseudomonas aeruginosa [3]) | MIC (Staphylococcus aureus [4]) | MIC (Enterococcus faecalis [5]) | fold change (FC) (Acinetobacter baumannii [6]) | MIC (Staphylococcus aureus [7]) | fold change (FC) (Klebsiella pneumoniae [8]) | MIC (Enterococcus faecium) | fold change (FC) (Pseudomonas aeruginosa [9]) | MIC (Klebsiella pneumoniae [10]) | fold change (FC) (Escherichia coli [11]) | MIC (Acinetobacter baumannii [12]) | MIC (Pseudomonas aeruginosa [13]) | MIC (Acinetobacter baumannii [14]) | MIC (Enterococcus faecalis [15]) | MIC (Klebsiella pneumoniae [16]) | MIC (Acinetobacter baumannii [17]) | MIC (Escherichia coli [18]) | MIC (Staphylococcus aureus [19]) | further results |
| --- | --- | --- | --- | --- | --- | --- | --- | --- | --- | --- | --- | --- | --- | --- | --- | --- | --- | --- | --- | --- | --- |
| CCCCCCCCCCNC(=N)NCCCCN | ≤ 0.125 µg/mL | 16 µg/mL (≈ 59.2 µM) | >=4 | 32 µg/mL (≈ 118 µM) | > 128 µg/mL | >=4 | 32 µg/mL (≈ 118 µM) | >=4 | > 128 µg/mL | >=4 | > 128 µg/mL | >=4 | > 128 µg/mL | 2 µg/mL | > 128 µg/mL | 128 µg/mL (≈ 473 µM) | ≤ 0.125 µg/mL | ≤ 0.125 µg/mL | 128 µg/mL (≈ 473 µM) | 32 µg/mL (≈ 118 µM) | MIC (Pseudomonas aeruginosa [20]): ≤ 0.125 µg/mL; fold change (FC) (Acinetobacter baumannii [21]): >=4; MIC (Acinetobacter baumannii [22]): 0.25 µg/mL; MIC (Klebsiella pneumoniae [23]): > 128 µg/mL; MIC (Pseudomonas aeruginosa [24]): > 128 µg/mL; MIC (Klebsiella pneumoniae [25]): 0.25 µg/mL; MIC (Escherichia coli [26]): ≤ 0.125 µg/mL; MIC (Pseudomonas aeruginosa [27]): ≤ 0.125 µg/mL; MIC (Pseudomonas aeruginosa [28]): > 128 µg/mL |
| CCCCC/C=C\C/C=C\CCCCCCCCNC(=N)NCCCCN | 0.5 µg/mL | 8 µg/mL (≈ 21.1 µM) | 0 | 16 µg/mL (≈ 42.3 µM) | 16 µg/mL (≈ 42.3 µM) | >=4 | 8 µg/mL (≈ 21.1 µM) | 0 | 16 µg/mL (≈ 42.3 µM) | 0 | 16 µg/mL (≈ 42.3 µM) | 0 | 8 µg/mL (≈ 21.1 µM) | > 128 µg/mL | 8 µg/mL (≈ 21.1 µM) | 32 µg/mL (≈ 84.5 µM) | 4 µg/mL | 0.25 µg/mL | 4 µg/mL (≈ 10.6 µM) | 16 µg/mL (≈ 42.3 µM) | MIC (Pseudomonas aeruginosa [20]): 16 µg/mL; fold change (FC) (Acinetobacter baumannii [21]): >=4; MIC (Acinetobacter baumannii [22]): 1 µg/mL; MIC (Klebsiella pneumoniae [23]): 8 µg/mL (≈ 21.1 µM); MIC (Pseudomonas aeruginosa [24]): > 64 µg/mL; MIC (Klebsiella pneumoniae [25]): 16 µg/mL; MIC (Escherichia coli [26]): 8 µg/mL; MIC (Pseudomonas aeruginosa [27]): 16 µg/mL; MIC (Pseudomonas aeruginosa [28]): 16 µg/mL (≈ 42.3 µM) |
| CC/C=C\C/C=C\C/C=C\CCCCCCCCNC(=N)NCCCCN | ≤ 0.125 µg/mL | 8 µg/mL (≈ 21.2 µM) | 0 | 8 µg/mL (≈ 21.2 µM) | 8 µg/mL (≈ 21.2 µM) | >=4 | 4 µg/mL (≈ 10.6 µM) | >=4 | 8 µg/mL (≈ 21.2 µM) | 0 | > 128 µg/mL | >=4 | 128 µg/mL (≈ 340 µM) | > 128 µg/mL | 128 µg/mL (≈ 340 µM) | 8 µg/mL (≈ 21.2 µM) | ≤ 0.125 µg/mL | ≤ 0.125 µg/mL | 32 µg/mL (≈ 85 µM) | 8 µg/mL (≈ 21.2 µM) | MIC (Pseudomonas aeruginosa [20]): 16 µg/mL; fold change (FC) (Acinetobacter baumannii [21]): >=4; MIC (Acinetobacter baumannii [22]): ≤ 0.125 µg/mL; MIC (Klebsiella pneumoniae [23]): 128 µg/mL (≈ 340 µM); MIC (Pseudomonas aeruginosa [24]): > 128 µg/mL; MIC (Klebsiella pneumoniae [25]): ≤ 0.125 µg/mL; MIC (Escherichia coli [26]): 1 µg/mL; MIC (Pseudomonas aeruginosa [27]): 16 µg/mL; MIC (Pseudomonas aeruginosa [28]): > 128 µg/mL |

From ChEMBL document CHEMBL5357066, “Development of Novel Membrane Disrupting Lipoguanidine Compounds Sensitizing Gram-Negative Bacteria to Antibiotics” (ACS Med Chem Lett, 2024)
